The list is not random: actives were taken first. Their share in the collection is about 2.9%.
ABHD5-PLIN5 inh – ABHD5-PLIN5 protein interaction inhibition; 0.78% of 360,000 active; Split G. princeps luciferase complementation, luminescence, 4 h; Q00G26+Q8WTS1; inhibition, % at 4 µM;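 active = inhibition above the mean inhibition across every tested compound plus 3 SD, cut at about 22% in these data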;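 note: 0% = DMSO only wells and the 100% control is not disclosed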
core dimer inh – blocks dimerization of HCV core protein; TR-FRET GST/Flag-core106 dimerization, 1536-well; inhibition, % at 5 µM; 0.33% of 300,000 active;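 active = inhibition above the mean of all tested compounds plus 3 SD, set per screening campaign, cut at about 45% in these data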
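Test system: GST/Flag-tagged HCV core106 proteins; Medium: KF-containing HEPES buffer, pH 7.45, DTT, CHAPS, BSA; Times: compound-protein-antibody incubation 4 h at 22.5 °C; Detection: TR-FRET 671 and 617 nm emission; Benchmarks: wells lacking GST-core106 and wells with excess unlabelled core106.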
PRMT1 inh – PRMT1 (human) inhibition, primary screen; recombinant PRMT1, activity-based probe fluorescence polarization; AID 652257; inhibition, % at 2.79 µM; 1.3% of 370,000 active;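 active = inhibition above about 21% made by adding two undisclosed values, limit read from the data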
HCV NS3 hel inh – inhibitors of Hepatitis C virus NS3 helicase; NS3 helicase DNA unwinding, Cy5 molecular beacon fluorescence; 0.56% of 290,000 active; AID 1800; inhibition, % at 10.9 µM;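 active = inhibition above the mean of all tested compounds plus 3 SD, set per campaign, cut at about 35% in these data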;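 note: 0% = DMSO wells and 100% = thioflavine S control wells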
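Assay system – hepatitis C virus NS3 helicase domain fragment enzyme · Buffer or medium – MOPS pH 6.5, MgCl2, DTT, Tween20, BSA · Reagent – Cy5/quencher beacon DNA duplex and ATP to start · Compound – single 10.9 µM dose · Timing – 1 h at 25 °C · Technique – Cy5 beacon fluorescence read at start and 1 h · Measure – % inhibition of unwinding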
A3G deaminase – blocks human APOBEC3G single-stranded DNA deamination; Q9HC16; recombinant A3G, ssDNA deamination FAM/TAMRA fluorescence; inhibition, % at 20 µM; 0.28% of 330,000 active;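 active = inhibition of at least 40% at 20 µM, with no more than 30% in the related APOBEC3A deaminase screen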;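 note: plate controls were DMSO wells with A3G for no effect and wells lacking A3G enzyme for full effect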
Target sequence (Q9HC16 whole entry, looked up): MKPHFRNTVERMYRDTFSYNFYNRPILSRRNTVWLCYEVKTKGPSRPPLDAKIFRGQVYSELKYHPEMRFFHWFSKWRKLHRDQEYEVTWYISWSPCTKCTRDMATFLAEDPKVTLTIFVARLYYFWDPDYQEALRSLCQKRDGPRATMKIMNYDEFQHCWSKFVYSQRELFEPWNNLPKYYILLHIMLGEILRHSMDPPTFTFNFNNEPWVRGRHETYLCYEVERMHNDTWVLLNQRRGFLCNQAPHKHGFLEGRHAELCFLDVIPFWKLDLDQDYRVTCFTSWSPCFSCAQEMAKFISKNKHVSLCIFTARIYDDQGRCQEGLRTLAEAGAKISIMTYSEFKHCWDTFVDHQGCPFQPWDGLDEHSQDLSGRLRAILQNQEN
APOBEC3A inh – inhibitors of human APOBEC3A DNA deaminase | P31941 | recombinant A3A, FAM/TAMRA ssDNA deamination fluorescence | inhibition, % at 20 µM | 0.41% of 330,000 active;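 active = at least 40% inhibition at 20 µM here, with at most 30% in a related deaminase screen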;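 note: plate controls were A3A with DMSO for no effect and wells lacking A3A enzyme for full effect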
Target sequence (P31941 whole entry, looked up): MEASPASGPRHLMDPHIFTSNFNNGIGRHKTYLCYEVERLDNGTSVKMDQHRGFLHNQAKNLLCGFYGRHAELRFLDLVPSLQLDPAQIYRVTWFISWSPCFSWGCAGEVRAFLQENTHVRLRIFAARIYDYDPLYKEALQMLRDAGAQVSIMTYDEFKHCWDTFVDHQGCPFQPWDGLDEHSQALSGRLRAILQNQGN
PRMT1 confirm – PRMT1 (human) inhibition, FP confirmation | shares compounds with PRMT1 inh | AID 687036 | recombinant His-PRMT1, activity-based probe fluorescence polarization | inhibition, % at 2.79 µM | 42% of 3,300 active;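 active = mean inhibition across replicates above the hit cutoff derived for the earlier primary screen, cut at about 22% in these data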
* hit, by the source's call; . = no result shown.

SMILES	ABHD5-PLIN5 inh	core dimer inh	PRMT1 inh	HCV NS3 hel inh	A3G deaminase	APOBEC3A inh	PRMT1 confirm
C[C@H](CO)N1C[C@H](C)[C@H](CN(C)S(=O)(=O)c2cccc(F)c2)OCc2ccccc2-c2c(n(C)c3ccccc23)C1=O	5	.	34*	.	.	.	-1
CCc1ccc(Oc2nnnn2-c2ccc(C(N)=O)cc2)cc1	2	3	-1	-2	-5	0	.
O=C(CCNc1ccc(Cc2ccncc2)cc1)c1cccc([N+](=O)[O-])c1	14	6	32*	-10	1	-1	31*
O=C(C1CCN(C2CC(=O)N(c3cccc(Cl)c3)C2=O)CC1)N1CCCCCC1 (centres undefined)	11	-3	29*	-8	-10	-3	4
Cc1ccc(C)n1-c1sc2c(c1C(=O)O)CCCC2	-2	-3	27*	33	31	53	1
COc1ccc2sc(/C=C/c3ccccc3O)[n+](C)c2c1	-7	.	36*	-36	.	.	0
CCOC(=O)C1=CCN(S(=O)(=O)c2ccc(C)cc2)C1c1cccs1 (centres undefined)	2	.	0	.	.	.	.
COC(=O)[C@]12C[C@H](CC(=O)NCc3cccc4ccccc34)C(=O)N(Cc3ccc4c(c3)OCO4)C1=C[C@H](C(C)C)O[C@@H]2C1CC1	.	.	4	.	.	.	.
COc1ccccc1NC(=O)CSC1CC(=O)N(c2ccc3c(c2)OCO3)C1=O (centres undefined)	0	3	44*	9	-5	-2	35*
O=C(O)CN1C(=O)/C(=C\c2cc([N+](=O)[O-])ccc2OCc2ccccc2Cl)SC1=S	-13	19	19	7	2	-2	.
Clc1ccc(CN2CCN(/N=C/c3ccco3)CC2)cc1	0	2	-1	-3	-6	-4	.
COc1ccccc1Cc1c(-c2ccc(C#N)cc2)nc2ccc(C)cn12	3	.	-1	.	.	.	.
Cc1ccc([C@@H]2CC=C(C(=O)O)CN2S(=O)(=O)c2ccc(C)cc2)cc1	9	4	1	.	-7	0	.
Cc1cccc(N2CCN(C(=O)c3ccc4ncsc4c3)CC2)c1C	3	.	38*	1	.	.	1
CC(C)(C)c1cc(C(=O)Nc2cccnc2)cc(C(=O)Nc2cccnc2)c1	1	3	1	-6	-7	1	.
CCN(CC)CCOC(=O)/C=C/c1ccccc1	-4	-7	-4	-1	-5	-3	.
CCCOc1ccc(N2C(=O)CC(N3CCCC(C(=O)N4CCCC4)C3)C2=O)cc1 (centres undefined)	4	4	39*	9	-1	-2	6
O=C(CNc1ccccc1)N/N=C/c1cc([N+](=O)[O-])ccc1N1CCCC1	6	2	5	4	-3	-2	.
NC(=O)C1(N2CCCCC2)CCN(C2CC(=O)N(CCc3ccccc3)C2=O)CC1 (centres undefined)	-8	-9	44*	0	-7	0	-4
O=C(/C=C/c1ccc(Br)cc1)N1CCN(Cc2ccccc2)CC1	5	-3	-3	.	-8	-5	.
COc1ccc(Cl)cc1NC(=O)CN(C)CC(=O)NCc1ccc(F)cc1	3	.	-4	.	-7	-2	.
O=C(COC(=O)COc1ccccc1)Nc1ncc([N+](=O)[O-])s1	-25	.	40*	.	-3	1	15
O=C1C(CCc2ccccc2)ON=C(c2cnccn2)N1Cc1ccc(F)cc1 (centres undefined)	-6	.	-4	.	.	.	.
COC(=O)[C@]12C[C@H](CC(=O)NCc3cccc4ccccc34)C(=O)N(Cc3ccccc3)C1=C[C@H](C(C)C)O[C@@H]2C1CC1	.	.	0	.	.	.	.
O=c1cc(-c2ccccc2)oc2cc(O)c(O)c(O)c12	-5	.	20	.	13	25	.
SMILES	ABHD5-PLIN5 inh	core dimer inh	PRMT1 inh	HCV NS3 hel inh	A3G deaminase	APOBEC3A inh	PRMT1 confirm
CNC(=O)c1nnsc1S(=O)(=O)c1ccc(Cl)cc1	74*	.	78*	-13	-2	0	72*
O=C1CCCC2=C1C(c1cccc(Br)c1)n1nc(-c3ccco3)nc1N2 (centres undefined)	1	6	37*	2	1	-3	6
O=C1C=CC(=O)c2c(O)c(N3CCN(CCOCCO)CC3)c(Br)c(O)c21	-2	.	66*	.	.	.	93*
Cc1cncc(NCc2ccc3c(c2)OCO3)n1	-8	.	0	.	.	.	.
COC(=O)[C@@]1(Sc2ccc(C)cc2)CC(=O)N[C@@H]1c1ccco1	-3	.	52*	.	.	.	1
Cc1nnc(NC(=O)CCSCCC(=O)Nc2nnc(C)s2)s1	-1	21	29*	16	5	7	30*
COc1ccc(S(=O)(=O)Nc2ccccc2)cc1	4	-8	-3	.	4	2	.
Cc1cc(NC(=O)CSC2=NCCS2)no1	-8	-6	39*	-1	-4	-1	19
O=C1C=C(c2ccccc2)C(c2ccccc2)C1 (centres undefined)	1	.	-1	.	.	.	.
Cc1ccc2nc(/C(C#N)=C/c3ccccc3C(=O)O)[nH]c2c1	3	9	-7	9	-5	-8	.
O=C(CSc1nc2scc(-c3ccco3)c2c(=O)n1-c1ccccc1)N1CCOCC1	7	9	4	19	-4	4	.
O=[N+]([O-])c1ccccc1-c1ccc(C(=S)N2CCCC2)o1	-35	0	39*	10	-12	-7	8
Cc1c2cc(O)c(=O)cc-2oc2cc(O)c(O)cc12	-5	-14	67*	17	70	76	137*
O=C(Cc1ccccc1)Nc1nc(=O)c2ccccc2s1	-18	-3	48*	0	-5	-3	4
COc1ccccc1NC(=O)/C(C#N)=C/C=C/c1ccco1	-4	1	28*	19	-5	0	9
COC(=O)c1cc(=O)n(CCc2ccc(OC)cc2)c(=Nc2ccc(F)c(Cl)c2)s1	13	-5	6	-4	-2	-3	.
Cc1ccc(S(=O)(=O)N2CCSC2c2ccco2)cc1 (centres undefined)	-8	16	31*	0	-2	0	8
CC(=O)c1ccc(-n2c(C)ccc2-c2ccccc2)cc1	13	5	33*	5	-6	-2	2
Cc1cc(-c2cc(NC(=O)Cc3c[nH]c4ccccc34)ccc2N(C)c2cccnc2)ccc1F	.	.	0	.	.	.	.
O=C(O)/C=C/C(=O)Nc1ccccc1-c1ccccc1NC(=O)/C=C/C(=O)O	14	2	53*	0	9	2	26*
CC[n+]1c(/C=C(\C)Nc2ccccc2)sc2ccccc21	-2	2	2	-2	.	.	.
